# Results collected from several papers.
# Lines come from different studies, so protocols differ.
# Cell line: A549
# Read-out: cell growth or viability
Structure (SMILES),method,time,IC50 [nM]
CC[C@H](C)[C@H](N)C(=O)O[C@]1(CC)C(=O)OCc2c1cc1n(c2=O)Cc2cc3cc4c(cc3nc2-1)OCO4,MTT,,77
O=C(N/N=C1\C(=O)N(Cc2ccccc2)c2ccc(Cl)cc21)c1cc2ccccc2[nH]1,imaging,48 h,1380
Cc1cccc(-n2ncc(Cl)c(Cl)c2=O)c1,resazurin,96 h,1400
Nc1cc(Cl)c(Cl)cc1N,,72 h,120000
COc1cccc2c1C(=O)c1c(O)c3c(c(O)c1C2=O)C[C@@](O)(C(=O)CO)C[C@@H]3O[C@H]1C[C@H](N)[C@H](O[C@@H]2CCCCO2)[C@H](C)O1,MTT,12 h,5800
COc1ccc2c(c1)/C(=N/NC(=O)c1cc3ccccc3[nH]1)C(=O)N2Cc1ccccc1,,,640
CCCCCCCC(=O)SCC/C=C/[C@@H]1CC(=O)NCc2nc(cs2)C2=N[C@@](C)(CS2)C(=O)N[C@@H](C(C)C)C(=O)O1,resazurin,48 h,3.8
O=C(N/N=C1\C(=O)N(Cc2ccccc2)c2ccc(F)cc21)c1cc2ccccc2[nH]1,,,1410
COc1c2c(cc3c1OCO3)[C@]13C=C[C@H](OC)C[C@@H]1[N@](C2)C[C@H]3OC(=O)c1ccco1,WST-1,,> 10000
CC[C@@]1(OC(=O)C(C)c2ccc(CC(C)C)cc2)C(=O)OCc2c1cc1n(c2=O)Cc2cc3cc4c(cc3nc2-1)OCO4 (stereo partly shown),MTT,,> 5000
N.N.[Cl][Pt][Cl],resazurin,72 h,3400
CC[C@@]1(OC(=O)[C@@H](N)CCSC)C(=O)OCc2c1cc1n(c2=O)Cc2cc3cc4c(cc3nc2-1)OCO4,MTT,,85
CC1=C(O)C(=O)C=C2C1=CC=C1[C@@]2(C)CC[C@@]2(C)[C@@H]3C[C@](C)(C(=O)O)CC[C@]3(C)CC[C@]12C,MTT,48 h,5340
CC[C@@]1(OC(=O)[C@@H](N)CCCCN)C(=O)OCc2c1cc1n(c2=O)Cc2cc3cc4c(cc3nc2-1)OCO4,MTT,,88
Cc1ccc(CN2C(=O)/C(=N\NC(=O)c3cc4ccccc4[nH]3)c3ccccc32)cc1,,,640
CC[C@@]1(OC(=O)[C@@H](N)Cc2ccccc2)C(=O)OCc2c1cc1n(c2=O)Cc2cc3cc4c(cc3nc2-1)OCO4,MTT,,36
COc1c2c(cc3c1OCO3)[C@]13C=C[C@H](OC)C[C@@H]1[N@](C2)C[C@H]3OC(=O)c1ccc2ccccc2c1,WST-1,,> 10000
CC1=CC(=O)c2c(O)cccc2C1=O,SRB,,2820
CC[C@@]1(OC(=O)CN)C(=O)OCc2c1cc1n(c2=O)Cc2cc3cc4c(cc3nc2-1)OCO4,MTT,,29
